The text below walks through data of ChEMBL document CHEMBL3046706, “Synthesis and quantitative structure-activity relationships of new 2,5-disubstituted-1,3,4-oxadiazoles” (2001).

One may read the LC50 as the concentration that kills 50% of the test population. Broadly, the mortality is the percentage killed. Read a low mortality as a weak lethal effect.

Common to all, as to format: functional
One test relates to Spodoptera eridania. Nature of the test: Insecticidal activity against second-instar larvae of Spodoptera eridania fed on compound-treated corn leaves measured after 5 days. Conditions: 120 h.
The test system of test [1] is Mythimna separata. Nature of the test: Insecticidal activity against second-instar larvae of Mythimna separata (Oriental armyworm) fed on compound-treated mealie leaves measured after 5 days. Conditions: 120 h. The method in brief:
(§1)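 Second-instar Pseudaletia separata larvae were fed compound-treated mealie leaves, with fresh treated leaves added daily, at about 20 °C in a well-ventilated room. Percent mortality at 5 days was based on the number and size of live larvae relative to untreated controls. LC50 values are in μg/mL and were converted to pLC50 (−log LC50).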

The subject of test [2] is Mythimna separata. Nature of the test: Insecticidal activity against second-instar larvae of Mythimna separata (Oriental armyworm) fed on compound-treated mealie leaves at pLC50 measured after 5 days. The method in brief:
as §1

On to `Fc1cccc(-c2nnc(-c3cc(F)c(Cl)cc3Cl)o2)c1`, for which, in the test with Spodoptera eridania, the LC50 was 51.3 µM.

On to `CC1(C)C(C=C(Cl)Cl)C1c1nnc(-c2cccc(F)c2)o1` (configuration not stated), for which the LC50 with Spodoptera eridania is 759 µM. Compared with the last compound, the LC50 is about 15-fold higher.

As to `CC1(C)[C@@H](C=C(Cl)Cl)[C@@H]1c1nnc(-c2ccc(Cl)cc2Cl)o1` (relative stereo), the median lethal concentration (LC50) with Mythimna separata [1] is 123 µM.

Consider `Fc1cccc(-c2nnc(COc3ccc(Cl)cc3)o2)c1`, for which the median lethal concentration (LC50) in the test with Mythimna separata [1] is > 1000 µM. The compound also gave a mortality with Mythimna separata [2] of 0%.

For the compound `Clc1ccc(OCc2nnc(-c3cccnc3Cl)o2)cc1`, in the test with Mythimna separata [1], the LC50 was > 1000 µM. For the same compound, the mortality in the test on Mythimna separata [2] turned out to be 0%.

Take `Fc1cc(-c2nnc(COc3ccccc3Cl)o2)c(Cl)cc1Cl`: the median lethal concentration (LC50) in the test on Mythimna separata [1] is 14.5 µM.

In the test with Mythimna separata [1], `Fc1cc(-c2nnc(COc3ccc(Cl)cc3)o2)c(Cl)cc1Cl` showed an LC50 of 55 µM.

`CC1(C)C(C=C(Cl)Cl)C1c1nnc(-c2cc(F)c(Cl)cc2Cl)o1` (configuration not stated) gave an LC50 in the test on Spodoptera eridania of 562 µM.

`Fc1cc(-c2nnc(-c3cc(F)c(Cl)cc3Cl)o2)c(Cl)cc1Cl` gave an LC50 in the test on Spodoptera eridania of 1.78 µM.

As to `CC1(C)C(C=C(Cl)Cl)C1c1nnc(-c2ccc(Cl)cc2)o1` (mixture of isomers), in the test with Mythimna separata [1], the 50% lethal concentration (LC50) is > 1000 µM. In the test with Mythimna separata [2], this compound yielded a mortality of 0%.

As to `Fc1cc(-c2nnc(-c3ccc(Cl)cc3Cl)o2)c(Cl)cc1Cl`, the median lethal concentration (LC50) with Spodoptera eridania is 5.25 µM.

Turning to `Clc1ccc(OCc2nnc(-c3ccc(Cl)cc3Cl)o2)c(Cl)c1`, the 50% lethal concentration (LC50) with Mythimna separata [1] was 776 µM.

Consider `Clc1ccc(OCc2nnc(-c3ccc(Cl)nc3)o2)cc1`, for which the LC50 in the test on Mythimna separata [1] was > 1000 µM. Further, the mortality with Mythimna separata [2] is 7%.

`Clc1ccc(OCc2nnc(-c3ccc(Cl)cc3Cl)o2)cc1` had a 50% lethal concentration (LC50) in the test with Mythimna separata [1] of 15.8 µM.

With `COc1ccc(-c2nnc(C3C(C=C(Cl)Cl)C3(C)C)o2)cc1` (mixture of isomers), in the test with Mythimna separata [1], the LC50 is > 1000 µM. The compound further came in with a mortality in the test on Mythimna separata [2] of 0%.

As for `Fc1cc(-c2nnc(COc3ccc(Cl)cc3Cl)o2)c(Cl)cc1Cl`, in the test on Mythimna separata [1], the LC50 is 1700 µM.

Consider `CC1(C)C(C=C(Cl)Cl)C1c1nnc(-c2cccs2)o1` (mixture of isomers), for which the LC50 in the test with Mythimna separata [1] was > 1000 µM. The mortality in the test with Mythimna separata [2] amounted to 0%.

In the case of `CC1(C)[C@@H](C=C(Cl)Cl)[C@@H]1c1nnc(-c2ccccc2)o1` (relative stereo), in the test on Mythimna separata [1], the LC50 is 1380 µM.

On to `CC1(C)C(C=C(Cl)Cl)C1c1nnc(/C=C/c2ccccc2)o1` (mixture of isomers), for which the LC50 with Mythimna separata [1] is > 1000 µM. For the same compound, in the test with Mythimna separata [2], the mortality is 0%.

In the test on Spodoptera eridania, `Clc1ccc(-c2nnc(-c3ccc(Cl)cc3Cl)o2)c(Cl)c1` gave a 50% lethal concentration (LC50) of 10.2 µM.
